pIC50: −log10 of the molar value.
What was measured:
[1] = Aqueous solubility in intravenous formulation; assay type: physicochemical; settings: limited the dose to 13.4 mg/kg
ABCB1 = settings: read-out: IC50 ABCB1 inhibition; in vitro; cited from earlier work
[2] = Botryllamide G plasma pharmacokinetics in wild-type mice; assay type: in vivo; settings: male, FVB, mouse, iv, 13.4 mg/kg
Outline: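 Destructive sampling (n = 3 per timepoint) ran 0.25–24 h into heparinized plasma. Phospholipid-removal/methanol precipitation, then isocratic C18 LC-MS/MS (20–50,000 ng/mL). AUClast used Bailer's method. t1/2 = ln2/terminal kEL, from concentrations above LLOQ.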

[3] = Abcg2 knockout animals (so in the source); cited from earlier work
[4] = Lapatinib brain and plasma exposure in Mdr1a/Mdr1b; assay type: in vivo, mouse; settings: for lapatinib brain AUC through 8 h: Mdr1a/Mdr1b (-/-) mice; for AUC: male, FVB, mouse, brain, oral
[5] = Lapatinib brain and plasma exposure in wild-type FVB mice; assay type: in vivo, mouse

lapatinib brain AUC through 8 h ([4]; lapatinib + botryllamide G) [pg·h/mg] | lapatinib brain AUC through 8 h ([4]; lapatinib alone) [pg·h/mg] | AUC [4] [ng·h/mL] | AUC ([4]; 90 mg/kg) [ng·h/mL] | Kp ([5]; male, FVB, mouse, brain and plasma, oral, 90 mg/kg) | AUC ([5]; male, FVB, mouse, plasma, oral, 90 mg/kg) [ng·h/mL] | lapatinib brain exposure through 1 h (AUC0-1 h) ([5]; wild-type mice, doublet (lapatinib + botryllamide G)) [pg·h/mg] | lapatinib brain exposure AUC through 24 h ([5]; wild-type mice, lapatinib + botryllamide G + tariquidar 4 mg/kg i.v. (triplet)) [pg·h/mg] | lapatinib plasma AUC ([5]; wild-type mice, lapatinib + botryllamide G, 24 h) | lapatinib brain AUC through 24 h ([5]; wild-type mice, lapatinib alone (abstract)) [ng·h/mL] | lapatinib brain exposure through 1 h (AUC0-1 h) ([5]; wild-type mice, singlet (lapatinib alone)) [pg·h/mg] | lapatinib brain exposure through 1 h (AUC0-1 h) ([5]; wild-type mice, singlet (lapatinib alone), listed as Lapatinib) [pg·h/mg] | lapatinib brain exposure through 1 h (AUC0-1 h) ([5]; wild-type mice, triplet (lapatinib + botryllamide G + tariquidar)) [pg·h/mg] | lapatinib brain exposure through 1 h (AUC0-1 h) ([5]; wild-type mice, triplet (lapatinib + botryllamide G + tariquidar), listed as Lapatinib) [pg·h/mg] | SMILES | aqueous solubility [1] | pIC50 (ABCB1) | AUC [2] [ng·h/mL] | Cmax [2] [ng/mL] | half-life [2] [min] | increase in lapatinib brain concentrations [3]
 |  |  |  |  |  |  |  |  |  |  |  |  |  | CO/C(=C\c1ccc(O)cc1)C(=O)N/C=C/c1cc(Br)c(O)c(Br)c1 [botryllamide G] | poor | < 4.30 | 2090 | 4110 | 276 | 
4007 | 2058 | 4010 | 2060 | 0.067 | 66400 | 48.3 ± 14.9 | 2878 | 71,576 h*pg/mg | 4461 | 120 ± 39.9 | 120 | 298 ± 44.6 | 298 | CS(=O)(=O)CCNCc1ccc(-c2ccc3ncnc(Nc4ccc(OCc5cccc(F)c5)c(Cl)c4)c3c2)o1 [lapatinib, N-{3-chloro-4-[(3-fluorobenzyl)oxy]phenyl}-6-[5-({[2-(methylsulfonyl)ethyl]amino}methyl)-2-furyl]-4-quinazolinamine] |  |  |  |  |  | approximately 40 fold

Reference: publication PMC7012088 (Cancer Biology & Therapy, 2019)
